Data on two compounds can be found in PMC8524144 (International Journal of Pharmaceutics: X, 2021).

As a reminder, the share remaining is what is left of the initial amount, in per cent. Higher therefore signals greater stability.

Data set [1] can be described thus: In vitro stability of hPTH. It is filed as physicochemical. In short, it runs like this:
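Peptide (1.0 mg teriparatide acetate per mL in 50 mM Tris, pH 6.5, no SBTI) mixed 1:1 with enzyme-free Tris buffer and incubated at 37 °C with shaking. Samples were taken at 2, 5, 10, 15, 30 and 60 min and quenched with an equal volume of 0.5% TFA. A zero-time mix served as 100%. Peptide was measured by C18 HPLC-UV. Run in duplicate.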

Data set [2] deals with pepsin. The conditions noted are these: ref Werle et al. (2006); cited from earlier work.
Data set [3] concerns trypsin. The conditions noted are these: ref Werle et al. (2006); cited from earlier work.
Data set [4] deals with chymotrypsin. The conditions noted are these: ref Werle et al. (2006); cited from earlier work.
The test system of data set [5] is aminopeptidase N. The conditions noted are these: ref Werle et al. (2006); cited from earlier work.
In data set [6] the test system is elastase. The conditions noted are these: ref Werle et al. (2006); cited from earlier work.
Data set [7] deals with membrane-bound peptidases. The conditions noted are these: ref Werle et al. (2006); cited from earlier work.
The conditions of data set [8]: SBTI at the levels found in the tested formulations; ref Hernández-Ledesma and Hsieh, 2017; Burshtein et al. 2018b; cited from earlier work.
Setting [9] is: 50 mM Tris buffer without protease, pH 6.5.

In data set [1] (setting [9]), `CC[C@H](C)[C@H](NC(=O)[C@H](CCC(=O)O)NC(=O)[C@H](CO)NC(=O)[C@@H](NC(=O)[C@@H](N)CO)C(C)C)C(=O)N[C@@H](CCC(N)=O)C(=O)N[C@@H](CC(C)C)C(=O)N[C@@H](CCSC)C(=O)N[C@@H](Cc1cnc[nH]1)C(=O)N[C@@H](CC(N)=O)C(=O)N[C@@H](CC(C)C)C(=O)NCC(=O)N[C@@H](CCCCN)C(=O)N[C@@H](Cc1cnc[nH]1)C(=O)N[C@@H](CC(C)C)C(=O)N[C@@H](CC(N)=O)C(=O)N[C@@H](CO)C(=O)N[C@@H](CCSC)C(=O)N[C@@H](CCC(=O)O)C(=O)N[C@@H](CCCN=C(N)N)C(=O)N[C@H](C(=O)N[C@@H](CCC(=O)O)C(=O)N[C@@H](Cc1c[nH]c2ccccc12)C(=O)N[C@@H](CC(C)C)C(=O)N[C@@H](CCCN=C(N)N)C(=O)N[C@@H](CCCCN)C(=O)N[C@@H](CCCCN)C(=O)N[C@@H](CC(C)C)C(=O)N[C@@H](CCC(N)=O)C(=O)N[C@@H](CC(=O)O)C(=O)N[C@H](C(=O)N[C@@H](Cc1cnc[nH]1)C(=O)N[C@@H](CC(N)=O)C(=O)N[C@@H](Cc1ccccc1)C(=O)O)C(C)C)C(C)C` [hPTH(1–34), teriparatide] gave a share remaining at 0.25 h, 0.5 mg/mL of 100%; a share remaining at 0.5 h, 0.5 mg/mL of 100%; a share remaining at 1 h, 0.5 mg/mL of 100%. Besides, the “stability of hPTH(1–34) alone” value in data set [1] (no protease, no SBTI, 50 mM Tris buffer pH 6.5, 37 °C, HPLC-UV, n = 2) was “stable for at least one hour”. In data set [2], the “degradation by GIT protease pepsin” value is on record as “rapidly degraded”. In addition, the “degradation by GIT protease trypsin” value in data set [3] is reported as “rapidly degraded”. The “degradation by GIT protease chymotrypsin” value in data set [4] is listed as “rapidly degraded”. Further, in data set [5], the “effect of aminopeptidase N on the degradation of hPTH(1–34)” value is recorded as “very limited effect”. Besides, the “effect of elastase on the degradation of hPTH(1–34)” value in data set [6] is “very limited effect”. In data set [7], the “effect of membrane-bound peptidases on the degradation of hPTH(1–34)” value was “very limited effect”.
Take soybean trypsin inhibitor [SBTI]: in data set [8], the “tolerability in human trials” value is reported as “well tolerated”.
